# Data taken from ChEMBL document CHEMBL1155469, “Peptide nucleic acids conjugated to short basic peptides show improved pharmacokinetics and antisense activity in adipose tissue” (J Med Chem, 2010).
# Active and inactive are the calls of the source. The rule behind the calls is not given here.
# Legend:
# Mus musculus [1] = experiment: Acute toxicity in Balb/C mouse assessed as change in serum chemistry at 37 mg/kg, ip administered thrice a week for 2 weeks measured 48 hrs after last dose; assay type: organism-based; parameters: dose 37 mg/kg, route intraperitoneal; settings: in vivo
# How it was run: (§1)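 Male Balb/c mice aged 6–8 weeks, n=4 per group, dosed i.p. with compound suspended in PBS and filter sterilized, 10 ul/g body weight. Body weight tracked throughout the live phase. Under isoflurane anaesthesia, terminal cardiac-puncture bleed; serum taken for transaminases and other chemistries. Sacrifice by cervical dislocation 48 h after last dose, with liver and spleen weighed at necropsy. Kidneys examined by histopathology.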
# Mus musculus [2] = experiment: Inhibition of PTEN expression in ip dosed Balb/C mouse white adipose tissue assessed as upregulation of isoform lacking exon administered thrice a week for 2 weeks measured 48 hrs after last dose […]; assay type: functional, organism-based
# Mus musculus [3] = experiment: Toxicity in Balb/C mouse assessed as change in serum glucose levels at 10 to 40 mg/kg, ip administered thrice a week for 2 weeks measured 48 hrs after last dose; assay type: organism-based; parameters: dose 10-40 mg/kg, route intraperitoneal; settings: in vivo
# How it was run: (§2)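 Male Balb/c mice, 6–8 wk, n=4/group, received compound i.p. in PBS (10 ul/g) 3x/wk for 2 wk. Body weight was monitored throughout. At 48 h after the last dose, mice were anesthetized with isoflurane and bled by cardiac puncture. Serum AST, ALT, BUN, bilirubin, glucose and triglycerides were compared with the saline group. ALT rise below 2x normal was counted as absent.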
# Mus musculus [4] = experiment: Toxicity in Balb/C mouse assessed as change in body weight at 10 to 40 mg/kg, ip administered thrice a week for 2 weeks measured 48 hrs after last dose; assay type: organism-based; parameters: dose 10-40 mg/kg, route intraperitoneal; settings: in vivo; how it was run: as §2
# Mus musculus [5] = experiment: Inhibition of PTEN expression in Balb/C mouse kidney assessed as upregulation of isoform lacking exon at 40 mg/kg, ip administered thrice a week for 2 weeks measured 48 hrs after last dose […]; assay type: functional; parameters: scale not given: the % may be the effect or the level left; settings: route intraperitoneal
# Mus musculus [6] = experiment: Inhibition of PTEN expression in Balb/C mouse liver at 10 to 40 mg/kg, ip administered thrice a week for 2 weeks measured 48 hrs after last dose by Western blot analysis; assay type: functional, organism-based
# How it was run: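 Male Balb/c mice, 6–8 wk, n=4/group, dosed i.p. in PBS 3x/wk for 2 wk and killed 48 h after the last dose. Tissue was homogenized in RIPA buffer with protease inhibitors, and protein was measured by Lowry assay. Lysates were run on 10% PAGE and blotted to PVDF. Blots were probed with rabbit anti-PTEN (1:1000) and HRP anti-rabbit (1:2500), with ECL detection.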
# Mus musculus [7] = experiment: Acute toxicity in Balb/C mouse assessed as change in organ weight at 37 mg/kg, ip administered thrice a week for 2 weeks measured 48 hrs after last dose; assay type: organism-based; parameters: dose 37 mg/kg, route intraperitoneal; settings: in vivo; how it was run: as §1
# Mus musculus [8] = experiment: Toxicity in Balb/C mouse assessed as change in serum AST levels at 10 to 40 mg/kg, ip administered thrice a week for 2 weeks measured 48 hrs after last dose; assay type: organism-based; parameters: dose 10-40 mg/kg, route intraperitoneal; settings: in vivo; how it was run: as §2
# Mus musculus [9] = experiment: Toxicity in Balb/C mouse assessed as change in blood urea nitrogen levels at 10 to 40 mg/kg, ip administered thrice a week for 2 weeks measured 48 hrs after last dose; assay type: organism-based; parameters: dose 10-40 mg/kg, route intraperitoneal; settings: in vivo; how it was run: as §2
# Mus musculus [10] = experiment: Inhibition of PTEN expression in Balb/C mouse kidney assessed as reduction of full length transcript at 40 mg/kg, ip administered thrice a week for 2 weeks measured 48 hrs after last dose […]; assay type: functional; parameters: scale not given: the % may be the effect or the level left; settings: route intraperitoneal
# Mus musculus [11] = experiment: Toxicity in Balb/C mouse assessed as change in serum ALT levels at 10 to 40 mg/kg, ip administered thrice a week for 2 weeks measured 48 hrs after last dose; assay type: organism-based; parameters: dose 10-40 mg/kg, route intraperitoneal; settings: in vivo; how it was run: as §2
# Mus musculus [12] = experiment: Toxicity in Balb/C mouse assessed as change in serum triglyceride levels at 10 to 40 mg/kg, ip administered thrice a week for 2 weeks measured 48 hrs after last dose; assay type: organism-based; parameters: dose 10-40 mg/kg, route intraperitoneal; settings: in vivo; how it was run: as §2
# Mus musculus [13] = experiment: Acute toxicity in Balb/C mouse assessed as change in body weight at 37 mg/kg, ip administered thrice a week for 2 weeks measured 48 hrs after last dose; assay type: organism-based; parameters: dose 37 mg/kg, route intraperitoneal; settings: in vivo; how it was run: as §1
# Mus musculus [14] = experiment: Acute toxicity in Balb/C mouse assessed as change in organ weight at 25 mg/kg, ip administered BID for 5 days measured 48 hrs after last dose; assay type: organism-based; parameters: dose 25 mg/kg, route intraperitoneal; settings: in vivo; how it was run: as §1
# Mus musculus [15] = experiment: Toxicity in Balb/C mouse assessed as change in serum bilirubin levels at 10 to 40 mg/kg, ip administered thrice a week for 2 weeks measured 48 hrs after last dose; assay type: organism-based; parameters: dose 10-40 mg/kg, route intraperitoneal; settings: in vivo; how it was run: as §2
# Mus musculus [16] = experiment: Toxicity in Balb/C mouse assessed as increase in spleen weight at 40 mg/kg, ip administered thrice a week for 2 weeks measured 48 hrs after last dose; assay type: organism-based; parameters: dose 40 mg/kg, route intraperitoneal; settings: in vivo
# How it was run: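 Male Balb/c mice, 6–8 wk, n=4/group, were dosed i.p. in PBS 3x/wk for 2 wk at 40 mg/kg. They were killed by cervical dislocation 48 h after the last dose. Spleen weight was taken at necropsy and compared with the saline-treated group.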
# Mus musculus [17] = experiment: Acute toxicity in Balb/C mouse assessed as change in body weight at 25 mg/kg, ip administered BID for 5 days measured 48 hrs after last dose; assay type: organism-based; parameters: dose 25 mg/kg, route intraperitoneal; settings: in vivo; how it was run: as §1
# Mus musculus [18] = experiment: Acute toxicity in Balb/C mouse assessed as change in serum chemistry at 25 mg/kg, ip administered BID for 5 days measured 48 hrs after last dose; assay type: organism-based; parameters: dose 25 mg/kg, route intraperitoneal; settings: in vivo; how it was run: as §1
# Mus musculus [19] = experiment: Inhibition of PTEN expression in ip dosed Balb/C mouse white adipose tissue assessed as reduction of full length transcript administered thrice a week for 2 weeks measured 48 hrs after last dose […]; assay type: functional, organism-based
smiles,measurement,setting,value
Cc1cn(CC(=O)N(CCNC(=O)CN(CCNC(=O)[C@H](CCCCN)N(CCNC(=O)[C@H](CCCCN)NC(=O)[C@H](CCCCN)NC(=O)[C@H](CCCCN)NC(=O)[C@H](CCCCN)NC(=O)[C@H](CCCCN)NC(=O)[C@H](CCCCN)NC(=O)[C@H](CCCCN)NC(=O)[C@@H](N)CCCCN)C(=O)Cn2cc(C)c(=O)[nH]c2=O)C(=O)Cn2ccc(N)nc2=O)CC(=O)NCCN(CC(=O)NCCN(CC(=O)NCCN(CC(=O)NCCN(CC(=O)NCCN(CC(=O)NCCN(CC(=O)NCCN(CC(=O)NCCN(CC(=O)NCCN(CC(=O)NCCN(CC(=O)NCCN(CC(=O)NCCN(CC(=O)NCCN(CC(=O)N[C@@H](CCCCN)C(N)=O)C(=O)Cn2cnc3c(N)ncnc32)C(=O)Cn2ccc(N)nc2=O)C(=O)Cn2cnc3c(N)ncnc32)C(=O)Cn2cc(C)c(=O)[nH]c2=O)C(=O)Cn2ccc(N)nc2=O)C(=O)Cn2cc(C)c(=O)[nH]c2=O)C(=O)Cn2cnc3c(N)ncnc32)C(=O)Cn2ccc(N)nc2=O)C(=O)Cn2cnc3c(N)ncnc32)C(=O)Cn2ccc(N)nc2=O)C(=O)Cn2cnc3c(=O)[nH]c(N)nc32)C(=O)Cn2cnc3c(N)ncnc32)C(=O)Cn2ccc(N)nc2=O)c(=O)[nH]c1=O,Activity,Mus musculus [1],Non-toxic
same,Activity,Mus musculus [2],Dose-dependent effect
same,Activity,Mus musculus [3],Non-toxic
same,Activity,Mus musculus [4],Non-toxic
same,Activity,Mus musculus [5],185%
same,inhibition,Mus musculus [6],inactive
same,Activity,Mus musculus [7],Non-toxic
same,Activity,Mus musculus [8],Non-toxic
same,Activity,Mus musculus [9],Non-toxic
same,Activity,Mus musculus [10],70%
same,Activity,Mus musculus [11],Non-toxic
same,Activity,Mus musculus [12],Non-toxic
same,Activity,Mus musculus [13],Non-toxic
same,Activity,Mus musculus [14],Non-toxic
same,Activity,Mus musculus [15],Non-toxic
same,Activity,Mus musculus [16],145%
same,Activity,Mus musculus [17],Non-toxic
same,Activity,Mus musculus [18],Non-toxic
same,Activity,Mus musculus [19],Dose-dependent effect
